# Measured values from ChEMBL document CHEMBL4689842, “EUbOPEN Chemogenomics Library wave 1” (2021).
# Test system: HEK-293T
# Experiment: Multiplex assay against HEK293T;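 as to Population Tubulin-Different-Phenotype (%): share of the cells with healthy nuclei that show this phenotype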
# Format: toxicity, cell-based
# Details: human
# In short: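 Compound was added to live cells that had been stained at seeding with Hoechst33342, BioTracker Green Microtubule Cytoskeleton Dye, MitoTracker Red and Annexin V Alexa Fluor 680, and imaging followed on a CQ1 microscope at 37°C and 5% CO2. CellPathfinder machine-learning gating divided cells into Hoechst high-intensity objects or normal cells, normal cells into healthy, pyknosed or fragmented nuclei, and pyknosed cells into mitotic or apoptotic. Tubulin, mitochondrial-mass and membrane-permeability phenotypes are per cents of healthy-nucleus cells.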
# [1] = 12 h, 1 µM, compound concentration 1 uM, replicate 1
# [2] = 12 h, 1 µM, compound concentration 1 uM, replicate 2
# [3] = 12 h, 10 µM, compound concentration 10 uM, replicate 1
# [4] = 12 h, 10 µM, compound concentration 10 uM, replicate 2
# [5] = 24 h, 1 µM, compound concentration 1 uM, replicate 1
# [6] = 24 h, 1 µM, compound concentration 1 uM, replicate 2
# [7] = 24 h, 10 µM, compound concentration 10 uM, replicate 1
# [8] = 24 h, 10 µM, compound concentration 10 uM, replicate 2
# [9] = 48 h, 1 µM, compound concentration 1 uM, replicate 1
# [10] = 48 h, 1 µM, compound concentration 1 uM, replicate 2
# [11] = 48 h, 10 µM, compound concentration 10 uM, replicate 1
# [12] = 48 h, 10 µM, compound concentration 10 uM, replicate 2
smiles,measurement,setting,value
CC(C)c1noc(N2CCC(COc3ccc(-c4ccc(S(C)(=O)=O)cc4)nc3)CC2)n1 [GSK-1292263],Population Apoptotic (%),[1],36%
same,Population Fragmented Nuclei (%),[1],14%
same,Population Healthy Nuclei (%),[1],31%
same,Population Hoechst High Intensity Objects (%),[1],14%
same,Population Membrane Permeable-Phenotype (%),[1],8%
same,Population Mitochondria Different-Phenotype (%),[1],65%
same,Population Mitotic Cells (%),[1],63%
same,Population Normal (%),[1],85%
same,Population Pyknosed Nuclei (%),[1],54%
same,Population Tubulin-Different-Phenotype (%),[1],34%
same,Total Cell Count,[1],304
same,Population Apoptotic (%),[2],12%
same,Population Fragmented Nuclei (%),[2],2%
same,Population Healthy Nuclei (%),[2],50%
same,Population Hoechst High Intensity Objects (%),[2],1%
same,Population Membrane Permeable-Phenotype (%),[2],7%
same,Population Mitochondria Different-Phenotype (%),[2],15%
same,Population Mitotic Cells (%),[2],87%
same,Population Normal (%),[2],98%
same,Population Pyknosed Nuclei (%),[2],46%
same,Population Tubulin-Different-Phenotype (%),[2],16%
same,Total Cell Count,[2],228
same,Population Apoptotic (%),[3],50%
same,Population Fragmented Nuclei (%),[3],14%
same,Population Healthy Nuclei (%),[3],11%
same,Population Hoechst High Intensity Objects (%),[3],18%
same,Population Membrane Permeable-Phenotype (%),[3],16%
same,Population Mitochondria Different-Phenotype (%),[3],68%
same,Population Mitotic Cells (%),[3],50%
same,Population Normal (%),[3],81%
same,Population Pyknosed Nuclei (%),[3],74%
same,Population Tubulin-Different-Phenotype (%),[3],72%
same,Total Cell Count,[3],276
same,Population Apoptotic (%),[4],13%
same,Population Fragmented Nuclei (%),[4],7%
same,Population Healthy Nuclei (%),[4],20%
same,Population Hoechst High Intensity Objects (%),[4],12%
same,Population Membrane Permeable-Phenotype (%),[4],8%
same,Population Mitochondria Different-Phenotype (%),[4],26%
same,Population Mitotic Cells (%),[4],86%
same,Population Normal (%),[4],87%
same,Population Pyknosed Nuclei (%),[4],72%
same,Population Tubulin-Different-Phenotype (%),[4],26%
same,Total Cell Count,[4],131
same,Population Apoptotic (%),[5],39%
same,Population Fragmented Nuclei (%),[5],15%
same,Population Healthy Nuclei (%),[5],32%
same,Population Hoechst High Intensity Objects (%),[5],19%
same,Population Membrane Permeable-Phenotype (%),[5],2%
same,Population Mitochondria Different-Phenotype (%),[5],57%
same,Population Mitotic Cells (%),[5],60%
same,Population Normal (%),[5],80%
same,Population Pyknosed Nuclei (%),[5],51%
same,Population Tubulin-Different-Phenotype (%),[5],37%
same,Total Cell Count,[5],316
same,Population Apoptotic (%),[6],15%
same,Population Fragmented Nuclei (%),[6],6%
same,Population Healthy Nuclei (%),[6],62%
same,Population Hoechst High Intensity Objects (%),[6],3%
same,Population Membrane Permeable-Phenotype (%),[6],8%
same,Population Mitochondria Different-Phenotype (%),[6],14%
same,Population Mitotic Cells (%),[6],84%
same,Population Normal (%),[6],96%
same,Population Pyknosed Nuclei (%),[6],31%
same,Population Tubulin-Different-Phenotype (%),[6],31%
same,Total Cell Count,[6],270
same,Population Apoptotic (%),[7],58%
same,Population Fragmented Nuclei (%),[7],15%
same,Population Healthy Nuclei (%),[7],12%
same,Population Hoechst High Intensity Objects (%),[7],23%
same,Population Membrane Permeable-Phenotype (%),[7],7%
same,Population Mitochondria Different-Phenotype (%),[7],78%
same,Population Mitotic Cells (%),[7],41%
same,Population Normal (%),[7],76%
same,Population Pyknosed Nuclei (%),[7],72%
same,Population Tubulin-Different-Phenotype (%),[7],75%
same,Total Cell Count,[7],298
same,Population Apoptotic (%),[8],14%
same,Population Fragmented Nuclei (%),[8],7%
same,Population Healthy Nuclei (%),[8],38%
same,Population Hoechst High Intensity Objects (%),[8],9%
same,Population Membrane Permeable-Phenotype (%),[8],4%
same,Population Mitochondria Different-Phenotype (%),[8],32%
same,Population Mitotic Cells (%),[8],85%
same,Population Normal (%),[8],90%
same,Population Pyknosed Nuclei (%),[8],53%
same,Population Tubulin-Different-Phenotype (%),[8],55%
same,Total Cell Count,[8],139
same,Population Apoptotic (%),[9],37%
same,Population Fragmented Nuclei (%),[9],16%
same,Population Healthy Nuclei (%),[9],41%
same,Population Hoechst High Intensity Objects (%),[9],14%
same,Population Membrane Permeable-Phenotype (%),[9],4%
same,Population Mitochondria Different-Phenotype (%),[9],32%
same,Population Mitotic Cells (%),[9],62%
same,Population Normal (%),[9],85%
same,Population Pyknosed Nuclei (%),[9],42%
same,Population Tubulin-Different-Phenotype (%),[9],35%
same,Total Cell Count,[9],377
same,Population Apoptotic (%),[10],14%
same,Population Fragmented Nuclei (%),[10],4%
same,Population Healthy Nuclei (%),[10],80%
same,Population Hoechst High Intensity Objects (%),[10],4%
same,Population Membrane Permeable-Phenotype (%),[10],8%
same,Population Mitochondria Different-Phenotype (%),[10],3%
same,Population Mitotic Cells (%),[10],85%
same,Population Normal (%),[10],95%
same,Population Pyknosed Nuclei (%),[10],14%
same,Population Tubulin-Different-Phenotype (%),[10],22%
same,Total Cell Count,[10],482
same,Population Apoptotic (%),[11],63%
same,Population Fragmented Nuclei (%),[11],24%
same,Population Healthy Nuclei (%),[11],10%
same,Population Hoechst High Intensity Objects (%),[11],25%
same,Population Membrane Permeable-Phenotype (%),[11],8%
same,Population Mitochondria Different-Phenotype (%),[11],37%
same,Population Mitotic Cells (%),[11],36%
same,Population Normal (%),[11],74%
same,Population Pyknosed Nuclei (%),[11],64%
same,Population Tubulin-Different-Phenotype (%),[11],58%
same,Total Cell Count,[11],296
same,Population Apoptotic (%),[12],14%
same,Population Fragmented Nuclei (%),[12],8%
same,Population Healthy Nuclei (%),[12],62%
same,Population Hoechst High Intensity Objects (%),[12],3%
same,Population Membrane Permeable-Phenotype (%),[12],12%
same,Population Mitochondria Different-Phenotype (%),[12],12%
same,Population Mitotic Cells (%),[12],85%
same,Population Normal (%),[12],96%
same,Population Pyknosed Nuclei (%),[12],28%
same,Population Tubulin-Different-Phenotype (%),[12],54%
same,Total Cell Count,[12],176
Cc1ccc(C)c(Oc2ccncc2C(=O)N2CCN(C3CC3)c3ccccc32)c1,Population Apoptotic (%),[1],43%
same,Population Healthy Nuclei (%),[1],48%
same,Population Mitotic Cells (%),[1],56%
same,Population Normal (%),[1],91%
same,Population Pyknosed Nuclei (%),[1],44%
same,Total Cell Count,[1],385
same,Population Apoptotic (%),[2],16%
same,Population Healthy Nuclei (%),[2],42%
same,Population Mitotic Cells (%),[2],83%
same,Population Normal (%),[2],96%
same,Population Pyknosed Nuclei (%),[2],54%
same,Total Cell Count,[2],221
same,Population Apoptotic (%),[3],88%
same,Population Healthy Nuclei (%),[3],23%
same,Population Mitotic Cells (%),[3],11%
same,Population Normal (%),[3],78%
same,Population Pyknosed Nuclei (%),[3],62%
same,Total Cell Count,[3],200
same,Population Apoptotic (%),[4],56%
same,Population Healthy Nuclei (%),[4],14%
same,Population Mitotic Cells (%),[4],43%
same,Population Normal (%),[4],93%
same,Population Pyknosed Nuclei (%),[4],77%
same,Total Cell Count,[4],112
same,Population Apoptotic (%),[5],46%
same,Population Healthy Nuclei (%),[5],52%
same,Population Mitotic Cells (%),[5],53%
same,Population Normal (%),[5],89%
same,Population Pyknosed Nuclei (%),[5],38%
same,Total Cell Count,[5],403
same,Population Apoptotic (%),[6],11%
same,Population Healthy Nuclei (%),[6],53%
same,Population Mitotic Cells (%),[6],88%
same,Population Normal (%),[6],98%
same,Population Pyknosed Nuclei (%),[6],40%
same,Total Cell Count,[6],272
same,Population Apoptotic (%),[7],89%
same,Population Healthy Nuclei (%),[7],29%
same,Population Mitotic Cells (%),[7],10%
same,Population Normal (%),[7],82%
same,Population Pyknosed Nuclei (%),[7],53%
same,Total Cell Count,[7],213
same,Population Apoptotic (%),[8],68%
same,Population Healthy Nuclei (%),[8],24%
same,Population Mitotic Cells (%),[8],31%
same,Population Normal (%),[8],91%
same,Population Pyknosed Nuclei (%),[8],63%
same,Total Cell Count,[8],127
same,Population Apoptotic (%),[9],41%
same,Population Healthy Nuclei (%),[9],63%
same,Population Mitotic Cells (%),[9],58%
same,Population Normal (%),[9],91%
same,Population Pyknosed Nuclei (%),[9],26%
same,Total Cell Count,[9],567
same,Population Apoptotic (%),[10],18%
same,Population Healthy Nuclei (%),[10],77%
same,Population Mitotic Cells (%),[10],81%
same,Population Normal (%),[10],97%
same,Population Pyknosed Nuclei (%),[10],18%
same,Total Cell Count,[10],425
same,Population Apoptotic (%),[11],84%
same,Population Healthy Nuclei (%),[11],40%
same,Population Mitotic Cells (%),[11],15%
same,Population Normal (%),[11],84%
same,Total Cell Count,[11],206
same,Population Apoptotic (%),[12],76%
same,Population Healthy Nuclei (%),[12],48%
same,Population Mitotic Cells (%),[12],23%
same,Population Normal (%),[12],90%
same,Population Pyknosed Nuclei (%),[12],45%
same,Total Cell Count,[12],127
